Rows were chosen to be rich in hits. Some 5.8% of all compounds tested hit in one or more screens of this group.
IDH1 mut inh = inhibitors of IDH1 R132H reductase, primary screen, biochemical, plate reader, single point. Isocitrate dehydrogenase [NADP] cytoplasmic (Homo sapiens), O75874. 70,000 compounds, 0.18% hits. inhibition, % at 10 µM. diaphorase/resazurin fluorescence, 60 min. AID 624101, 2012; in the data active means inhibition above about 34%; inconclusive means no clear call, values can overlap the other calls; inactive means below about 11%;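 further: 0% = DMSO and 100% = no enzyme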
Target sequence (O75874 whole entry R132H): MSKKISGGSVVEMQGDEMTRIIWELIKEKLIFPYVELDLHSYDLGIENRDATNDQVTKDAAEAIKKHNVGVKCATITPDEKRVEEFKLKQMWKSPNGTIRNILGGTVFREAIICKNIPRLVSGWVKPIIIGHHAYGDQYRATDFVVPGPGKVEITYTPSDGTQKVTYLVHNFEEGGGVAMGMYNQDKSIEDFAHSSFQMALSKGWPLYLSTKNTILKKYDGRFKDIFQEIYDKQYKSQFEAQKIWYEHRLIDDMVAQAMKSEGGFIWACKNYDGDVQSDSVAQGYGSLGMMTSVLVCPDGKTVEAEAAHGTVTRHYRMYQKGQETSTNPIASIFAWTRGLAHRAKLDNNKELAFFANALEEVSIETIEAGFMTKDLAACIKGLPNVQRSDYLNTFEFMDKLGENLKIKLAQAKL
KDM4C inh = inhibitors of GASC-1 (KDM4C) histone demethylase, primary screen, biochemical, single concentration HTS | GST-KDM4C 2-372, H3K9me3 peptide, LANCE TR-FRET | Lysine-specific demethylase 4C (Homo sapiens), Q9H3R0 | AID 720574, 2013 | inhibition, % at 12.5 µM | 96,000 compounds, 0.15% hits;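 active means mean replicate inhibition above about 25%, with at least 55% of replicates also reaching it, limit read from the data, passing the limit was not always enough; inconclusive means only one of those two conditions met; inactive means neither condition met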
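Test system – GST-tagged GASC-1 (JMJD2C) catalytic fragment, aa 2-372 · Medium – HEPES buffer, pH 7.5, plus ascorbate · Reagent – H3K9me3 peptide with Fe(II)/2OG · Compound – one test concentration per compound · Timing – 30 min reaction, 60 min detection, RT · Technique – TR-FRET with Eu antibody and ULight streptavidin, EDTA stop · Read-out basis – inhibition from TR-FRET ratio decrease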
Pf Dd2 inh = P. falciparum Dd2 growth inhibitors, primary screen, SYBR Green fluorescence, single dose replicates; 72 h; hits give low values; activity change, % at 10 µM; 94,000 compounds, 2.3% hits; in the data active means activity change below about -80%; inconclusive means no clear call, values can overlap the other calls
T cruzi growth-1 = T. cruzi intracellular proliferation inhibitors, primary screen, cell-based, beta-gal Tulahuen parasites, NIH3T3 host, luminescence; T. cruzi beta-gal in NIH3T3, GalScreen luminescence, 90 h; inhibition, % at 8.34 µM; 77,000 compounds, 5.9% hits; AID 624255, 2012;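 active means mean inhibition above about 93%, with at least 55% of replicates each passing it, limit read from the data, passing the limit was not always enough; inconclusive means only one of those two conditions holds; inactive means neither condition holds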
T cruzi growth-2 = T. cruzi intracellular proliferation inhibitors, confirmation, cell-based, NIH3T3 host, beta-gal parasite, luminescence, cherry-pick | shares compounds with T cruzi growth-1 | T. cruzi beta-gal in NIH3T3, GalScreen luminescence, 90 h | inhibition, % at 8.35 µM | 5,600 compounds, 72% hits | AID 651739, 2012;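 active means mean replicate inhibition above about 95% and at least 55% of replicates individually reaching it, limit read from the data; inconclusive means only one of the two criteria is met; inactive means neither criterion is met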
T cruzi growth-3 = inhibitors of intracellular T. cruzi replication, confirmation, NIH3T3 host cells, beta-gal parasites, cherry-pick, set 2. shares compounds with T cruzi growth-1. T. cruzi beta-gal in NIH3T3, GalScreen luminescence, 90 h. inhibition, % at 2.09 µM. 5,600 compounds, 21% hits;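 active means mean inhibition above about 95%, with at least 55% of replicates also reaching it, limit read from the data; inconclusive means meets just one of the two conditions; inactive means meets neither condition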;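 further: plate controls were neutral control median for no effect and positive control median for full effect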
3T3 cytotox = cytotoxicity in mouse NIH/3T3 fibroblasts, confirmation, cytotoxicity control for T. cruzi proliferation inhibitor project, cell-based, cherry-pick, single point. shares compounds with T cruzi growth-1. NIH/3T3 viability, CellTiter-Glo ATP luminescence, 90 h. cytotoxicity (signal decrease), % at 8.35 µM. 5,600 compounds, 14% hits;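 active means mean signal decrease across replicates above about 35% based on untreated-well scatter, with enough replicates individually passing, limit read from the data; inconclusive means no rule stated though some were filed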;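 further: 0% = median of neutral control wells and 100% = median of positive control wells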
NIH3T3 tox 2 = NIH/3T3 fibroblast cytotoxicity, confirmation, cytotoxicity control, cell-based, cherry-pick, single point, set 2. shares compounds with T cruzi growth-1. NIH/3T3 viability, CellTiter-Glo ATP luminescence, 90 h. inhibition, % at 24.9 µM. 5,600 compounds, 56% hits. AID 651744, 2012;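 active means mean loss of cell viability signal at or above a set limit, and enough replicates individually reaching it; inconclusive means meets only the mean limit or only the replicate share; inactive means meets neither condition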;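 further: 0% = median of neutral control wells and 100% = median of positive control wells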
Numbers without * were called inactive; ? = inconclusive; . = not tested or not shown; + = active, no number.

SMILES	IDH1 mut inh	KDM4C inh	Pf Dd2 inh	T cruzi growth-1	T cruzi growth-2	T cruzi growth-3	3T3 cytotox	NIH3T3 tox 2
C=Cc1ccc(O[C@@H]2O[C@H](CO)[C@@H](O)[C@H](O)[C@H]2O[C@@H]2O[C@@H](C)[C@H](O)[C@@H](O)[C@H]2O)cc1	0	.	.	.	.	.	.	.
Cc1ccc(S(=O)(=O)Nc2ccc3c(c2)C(=O)N([C@@H](C)CO)C[C@@H](C)[C@H](CN(C)S(=O)(=O)c2ccccc2)OCCCC[C@H](C)O3)cc1	.	0	-27	57	.	.	.	.
COc1ccc2c3c([nH]c2c1)[C@H](CO)NCC31CCN(S(=O)(=O)c2ccccc2)CC1	.	-1	-77	.	.	.	.	.
CC1OC(c2cc3oc(-c4ccccc4)cc(=O)c3c(O)c2O)CC(O)C1O (stereo unspecified)	0	.	.	.	.	.	.	.
CN(C)CCCN1C(=O)[C@@]2(Cc3ccccc31)c1ccccc1C(=O)N(Cc1ccccc1)[C@H]2c1ccc(CO)cc1	1	.	.	.	.	.	.	.
CC=Cc1ccc2n(c1=O)C[C@@H]1[C@@H](CO)[C@H](C(=O)NCCCN(C)C)[C@H]2N1C(=O)c1ccccc1F (mixture of isomers)	.	0	.	+	57	-62	-3	8
C[C@@H]1CN([C@@H](C)CO)C(=O)c2cc(NC(=O)Nc3cccc4ccccc34)ccc2O[C@@H]1CN(C)Cc1ccc(C(F)(F)F)cc1	0	-1	33	106*	106*	107*	53*	46*
CN1c2ccc(-c3ccc(F)cc3)cc2[C@H]2[C@H](CCN2C(=O)Cc2cccnc2)[C@@H]1CO	.	1	-13	107*	110*	104*	-26	5
C[C@@H]1CN([C@H](C)CO)S(=O)(=O)c2ccc(-c3cccc(C#N)c3)cc2O[C@H]1CN(C)C(=O)Nc1ccccc1F	-1	1	-52	88	.	.	.	.
CCOC(=O)C1=C(C)NC(c2ccccc2)=C(C(=O)OCc2ccc([N+](=O)[O-])cc2)C1C#Cc1ccccc1 (stereo unspecified)	1	.	.	.	.	.	.	.
COc1ccc(S(=O)(=O)N2CCCCN3[C@H](CO)[C@@H](c4ccc(C#CC(C)C)cc4)[C@@H]3C2)cc1	.	0	-17	96*	101*	75	21	20
COCC(=O)N1[C@H](C#N)[C@H](c2ccccc2)[C@H]1CO	.	-6	14	86	.	.	.	.
C[C@@H]1CN([C@@H](C)CO)C(=O)Cc2cc(NS(=O)(=O)c3ccc(F)cc3)ccc2O[C@H]1CN(C)Cc1ccccc1	1	2	-30	114*	111*	52	32	?
CCC(=O)N1C[C@H]2[C@@H](c3ccccc31)[C@@H](CO)N2Cc1ccccc1OC	.	2	-71	?	105*	11	22	13
O=C(NO)c1cccc(C(=O)N/N=C/c2cn(S(=O)(=O)c3ccccc3)c3ccccc23)c1	1	.	.	.	.	.	.	.
CCc1ccc(NC(=O)CSc2nc3ccccc3[nH]2)cc1	0	.	.	.	.	.	.	.
CC(C)C#Cc1cnc2c(c1)C(=O)N([C@@H](C)CO)C[C@H](C)[C@@H](CN(C)C(=O)Nc1ccc(F)cc1)O2	0	-1	-44	-13	.	.	.	.
C/C=C/c1ccc([C@H]2[C@@H](C#N)N(C(=O)Cc3ccccn3)[C@@H]2CO)cc1	.	-2	-33	103*	98*	-1	3	?
CCCC#Cc1ccc2c(c1)O[C@H](CN(C)C)[C@@H](C)CN([C@@H](C)CO)S2(=O)=O	-1	0	-38	95	.	.	.	.
